Screening results from PubChem.
A1 apoptosis 2 = A1 inhibitors via caspase activation, primary screen, cell-based, luminescence, HTS, two replicates. MEF A1-2A-BIM cells, caspase-Glo luminescence, 3 h; percent of clofoctol response, DMSO zero. caspase activation, % (no concentration beside the values). 24,000 tested, under 10 active. AID 2465, 2010; in the data active = caspase activation above about 5.9%
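system = A1-2A-BIM-expressing MEF cells | quantity = 2500 MEF cells/well | dosing = 50 nL compound per well, pinned | schedule = overnight cell settling, then 3 h compound exposure, 37 °C | signal = luminescence from DEVD-luciferin Caspase-Glo reagent, 1:1 in 50 mM HEPES, 1 h RT | read-out = Caspase-3/7 activation, seen as rise in luminescence signal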
INS-1E ATP HTS = protection of INS-1E cells from cytokine death, primary screen, ATP luminescence, single point; INS-1E cytokine-induced death, 48 h; normalised: neutral wells 0, positive control 100; protection from cytokine-induced ATP loss, % at 10 µM; hit rate 0.1% among 20,000; AID 488910, 2010;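 active = mean replicate protection from cytokine-induced ATP loss at least 50% and at least 75% of replicates each reaching 50%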
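Material: INS-1E rat cells; Quantity: 8000 cells/well; Buffer or medium: phenol-red-free RPMI with 5% fetal bovine serum; Probe or stimulus: cytokine cocktail of IFN-γ, TNF-α and IL-1β; Compound dosing: single test concentration per compound, delivered by pin transfer; Incubation: 48 h co-treatment, 10 min post-lysis read; Signal: CellTiter-Glo luminescence.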
T cruzi intra = inhibitors of intracellular Trypanosoma cruzi, primary screen, cell-based, plate reader, single point, set 2 | intracellular Trypanosoma cruzi in host cells | activity score (inhibition), % at 5.01 µM | AID 651903, 2012 | hit rate 4.9% among 22,000; in the data active = activity score above about 55%;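 note: parasites and compound incubated about four days before reading; 0% = median of neutral control wells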
Active calls of the source: *; x = no result shown. Only a selection was taken, and hits are over-represented in it overall.

SMILES | A1 apoptosis 2 | INS-1E ATP HTS | T cruzi intra
C[C@H](CO)N1C[C@H](C)[C@@H](CN(C)Cc2ccc3c(c2)OCO3)Oc2ccc(NC(=O)Nc3ccc4c(c3)OCO4)cc2CC1=O | -0.9 | x | x
COC(=O)CCCCCCC(=O)N/N=C/c1ccc(OCC(N)=O)cc1 | -0.2 | 12.5 | -21.8
C[C@@H]1CN([C@H](C)CO)C(=O)Cc2cc(N(C)C)ccc2O[C@H]1CN(C)Cc1ccc(C(F)(F)F)cc1 | 0.3 | 19.6 | 64.0*
COc1ccc(CN(C)C[C@H]2OCCCC[C@@H](C)Oc3ccc(NC(=O)Nc4ccc(C(F)(F)F)cc4)cc3C(=O)N([C@H](C)CO)C[C@@H]2C)cc1 | x | -33.0 | 66.8*
C[C@H](CO)N1C[C@H](C)[C@H](CN(C)Cc2ccncc2)Oc2c(NC(=O)c3ccncc3)cccc2C1=O | 0.1 | 4.0 | -8.0
COc1ccc(NC(=O)Nc2ccc3c(c2)CC(=O)N([C@H](C)CO)C[C@H](C)[C@@H](CN(C)Cc2ccc(-c4ccccc4)cc2)O3)cc1 | 0.3 | x | x
C[C@@H]1CN([C@H](C)CO)C(=O)Cc2cc(NS(=O)(=O)c3ccc(Cl)cc3)ccc2O[C@@H]1CN(C)S(=O)(=O)c1cccs1 | x | -5.4 | 73.9*
C[C@@H]1CN([C@H](C)CO)C(=O)CCCn2nncc2CO[C@H]1CN(C)Cc1ccc(-c2ccccc2)cc1 | x | -9.0 | 10.1
C[C@H]1CN([C@@H](C)CO)C(=O)CCCn2cc(nn2)CO[C@@H]1CN(C)Cc1ccc(Oc2ccccc2)cc1 | 0.3 | x | 32.4
C[C@H](CO)N1C[C@H](C)[C@H](CN(C)S(=O)(=O)c2ccc(Cl)cc2)Oc2ccc(NS(=O)(=O)c3ccc(F)cc3)cc2CC1=O | x | -5.8 | 21.5
C[C@@H]1CN([C@H](C)CO)C(=O)Cc2cc(NS(=O)(=O)c3ccc(Cl)cc3)ccc2O[C@@H]1CN(C)S(=O)(=O)c1ccccc1 | -0.6 | -0.3 | 59.1*
O=C(O)CCCCCCC(=O)N/N=C/c1cccc2ccccc12 | x | 12.1 | -2.9
COC(=O)CCCCCCC(=O)N/N=C/c1ccc(-c2ccccc2)c(F)c1 | -1.6 | 4.5 | 1.1
O=C(N/N=C/c1ccc(Br)cc1)c1ccccc1O | -7.4 | -7.3 | -23.5
CC(C)NC(=O)Nc1ccc2c(c1)CC(=O)N([C@@H](C)CO)C[C@@H](C)[C@@H](CN(C)Cc1ccc(-c3ccccc3)cc1)O2 | -0.2 | -23.9 | 32.2
C[C@H](CO)N1C[C@H](C)[C@H](CN(C)C)Oc2c(NC(=O)CCCCCC(=O)Nc3ccccc3N)cccc2C1=O | 0.2 | 17.4 | -56.3
O=C1c2ccccc2C(=O)N1CC1CCN(Cc2cccc(OCCO)c2)CC1 | 0.6 | x | x
C[C@H]1CN([C@@H](C)CO)C(=O)c2cccc(NC(=O)c3ccncc3)c2O[C@H]1CN(C)Cc1ccncc1 | x | 10.7 | -17.9
Cc1noc(C)c1S(=O)(=O)Nc1ccc2c(c1)CC(=O)N([C@@H](C)CO)C[C@H](C)[C@H](CN(C)Cc1ccccc1)O2 | -0.3 | 4.8 | 1.6
C[C@H](CO)N1C[C@H](C)[C@H](CN(C)Cc2ccc(Oc3ccccc3)cc2)Oc2c(NS(=O)(=O)c3ccccc3)cccc2C1=O | -1.9 | -43.9 | 21.7
C[C@H](CO)N1C[C@H](C)[C@H](CN(C)Cc2ccc(-c3ccccc3)cc2)Oc2ccc(NC(=O)Nc3ccc(C(F)(F)F)cc3)cc2CC1=O | x | -39.5 | 64.9*
Cc1ccc(S(=O)(=O)Nc2ccc3c(c2)C(=O)N([C@H](C)CO)C[C@H](C)[C@H](CN(C)S(=O)(=O)c2ccc(Cl)cc2)O3)cc1 | x | x | 47.4*
Cc1ccc(S(=O)(=O)Nc2ccc3c(c2)CC(=O)N([C@@H](C)CO)C[C@@H](C)[C@@H](CN(C)Cc2ccc4c(c2)OCO4)O3)cc1 | -1.7 | -3.4 | 26.9
C[C@H](CO)N1C[C@H](C)[C@H](CN(C)Cc2ccc(C(F)(F)F)cc2)Oc2ccc(NC(=O)Nc3ccccc3)cc2CC1=O | 0.1 | -14.9 | 26.1
C[C@H](CO)N1C[C@H](C)[C@@H](CN(C)Cc2ccc(Oc3ccccc3)cc2)OCc2cnnn2CCCC1=O | 1.7 | x | 82.9*
SMILES | A1 apoptosis 2 | INS-1E ATP HTS | T cruzi intra
C[C@@H]1CN([C@H](C)CO)C(=O)Cc2cc(NS(=O)(=O)c3ccc(Cl)cc3)ccc2O[C@H]1CN(C)Cc1ccc2c(c1)OCO2 | 0.9 | -5.8 | 64.5*
Cc1noc(C)c1S(=O)(=O)Nc1ccc2c(c1)CC(=O)N([C@H](C)CO)C[C@H](C)[C@H](CN(C)Cc1ccc(Oc3ccccc3)cc1)O2 | 2.0 | -26.6 | x
O=C(CCCCC(=O)N/N=C/c1ccc(CO)o1)NO | -0.1 | -0.4 | -7.4
Cc1noc(C)c1S(=O)(=O)Nc1ccc2c(c1)C(=O)N([C@H](C)CO)C[C@H](C)[C@H](CN(C)Cc1ccc(-c3ccccc3)cc1)O2 | -0.2 | -16.8 | 65.3*
O=C1N(CCS(=O)(=O)c2ccccc2)c2ccccc2[C@H]2OC(c3ccc(OCCCO)cc3)=N[C@@]12CCS(=O)(=O)c1ccccc1 | -0.6 | x | x
C[C@H]1CN([C@@H](C)CO)C(=O)Cc2cc(NS(=O)(=O)c3ccc(Cl)cc3)ccc2O[C@@H]1CN(C)S(=O)(=O)c1cccs1 | x | 11.7 | -33.3
COCCOC(=O)N1C(=O)[C@@]2(c3cc(C#CCC(C(=O)OC)C(=O)OC)ccc31)[C@H](C(N)=O)[C@H]1C(=O)O[C@H](c3ccccc3)[C@H](c3ccccc3)N1[C@@H]2c1ccccc1OCCO | 1.3 | x | x
C[C@H](CO)N1C[C@H](C)[C@H](CN(C)CC2CC2)Oc2c(NC(=O)Nc3ccc(C(F)(F)F)cc3)cccc2C1=O | 1.2 | -9.2 | 82.3*
C[C@H](CO)N1C[C@H](C)[C@H](CN(C)S(=O)(=O)c2cccs2)Oc2c(NC(=O)c3cnccn3)cccc2C1=O | x | 0.3 | 68.7*
C[C@@H]1CN([C@@H](C)CO)C(=O)c2cccc(NC(=O)c3nc4ccccc4s3)c2O[C@H]1CN(C)S(=O)(=O)c1ccc(Cl)cc1 | x | -30.2 | 32.0
C[C@@H]1CN([C@@H](C)CO)C(=O)c2cccc(NC(=O)c3ccncc3)c2O[C@H]1CN(C)Cc1ccc(Cl)c(Cl)c1 | 0.4 | 2.8 | 78.2*
O=S(=O)(N[C@@H]1CCCN(Cc2cccc(OCCO)c2)C1)c1cccc(F)c1 | 0.8 | x | x
Cc1ncc(CO)c(/C=N/NC(=O)CCCCCCC(=O)O)c1O | -0.7 | 0.0 | -8.6
C[C@H]1CN([C@@H](C)CO)C(=O)Cc2cc(NC(=O)Nc3cccc4ccccc34)ccc2O[C@H]1CN(C)Cc1ccc(Oc2ccccc2)cc1 | x | -21.2 | 26.3
COc1ccc(/C=N/NC(=O)c2ccccn2)cc1O | -10.0 | -5.5 | -21.3
C[C@@H]1CN([C@H](C)CO)C(=O)Cc2cc(NS(=O)(=O)c3ccc(Cl)cc3)ccc2O[C@@H]1CN(C)Cc1ccc2c(c1)OCO2 | x | -10.7 | 60.1*
